Reference: ChEMBL document CHEMBL4145651, “Kleinhospitine E and Cycloartane Triterpenoids from Kleinhovia hospita” (J Nat Prod, 2018)

What was measured:
MCF7 = assay: Antiproliferative activity against human MCF7 cells after 72 hrs by SRB assay; format: functional, cell-based; settings: MCF7, 72 h
[1] = tested on: Human immunodeficiency virus 1; assay: Antiviral activity against HIV1 NL4-3 infected in human MT4 cells assessed as inhibition of viral replication after 3 days by luciferase reporter gene assay; format: functional, organism-based
Procedure, shortened: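 MT4 cells (1 × 10^5 cells/mL) infected with HIV-1 NL4-3 Nanoluc-sec reporter virus at 50 TCID50/well alongside a range of compound concentrations (multicycle replication). Supernatants harvested on day 3 post-infection and read for secreted luciferase (Nano-Glo).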

[2] = Selectivity index, ratio of CC50 for human MT4 cells to IC50 for HIV1 NL4-3 infected in human MT4 cells; format: toxicity, cell-based; settings: read-out: Ratio CC50/IC50
Procedure, shortened: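 Selectivity index computed as CC50 (MT4 CytoTox-Glo, 3 days) divided by anti-HIV IC50 (NL4-3 Nanoluc-sec luciferase in MT4, day 3); SI below 5 regarded as no selective activity.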

MDA-MB-231 = assay: Antiproliferative activity against human MDA-MB-231 cells after 72 hrs by SRB assay; format: functional, cell-based; settings: MDA-MB-231, 72 h
KB = assay: Antiproliferative activity against human KB cells after 72 hrs by SRB assay; format: functional, cell-based
[3] = Antiproliferative activity against human KBVIN cells after 72 hrs by SRB assay; format: functional, cell-based
A549 = assay: Antiproliferative activity against human A549 cells after 72 hrs by SRB assay; format: functional, cell-based; settings: A549, 72 h
[4] = Cytotoxicity against human MT4 cells assessed as reduction in cell viability after 3 days by cytoTox-Glo reagent based assay
[5] = Human immunodeficiency virus 1, NL4-3, MT4, 72 h, read-out: IC50

Row | Compound | IC50 (MCF7) | IC50 ([1]; mt4) | selectivity ratio [2] | IC50 (MDA-MB-231) | IC50 (KB) | IC50 [3] | IC50 (A549) | CC50 at 72 h [4] | IC50 [1, 5]
1 | CO[C@@H]1O[C@@]2(C=C(C)C(=O)O2)C[C@@H]1[C@H]1CC[C@@]2(C)[C@@H]3CC[C@H]4C(C)(C)C(=O)C=C[C@@]45C[C@@]35CC[C@]12C | > 10 µM | Not Active | < 5 | > 10 µM | > 10 µM | 5.7 µM | 9.1 µM |  | 
2 | CC1=C[C@@]2(C[C@H]([C@H]3CC[C@@]4(C)[C@@H]5CC[C@H]6C(C)(C)C(=O)C=C[C@]67C[C@]57CC[C@]34C)CO2)OC1=O | > 10 µM |  | 5.8 | > 10 µM | > 10 µM | > 10 µM | > 10 µM | 4.6 µM | 0.8 µM
3 | CC(=O)/C=C1/C=C([C@H]2CC[C@@]3(C)[C@@H]4CC[C@H]5C(C)(C)C(=O)C=C[C@@]56C[C@@]46CC[C@]23C)C(=O)N1 | > 10 µM | Not Active | < 5 | 10 µM | 8 µM | 6.9 µM | 9.4 µM |  | 
4 | CO[C@H]1O[C@]2(C=C(C)C(=O)O2)C[C@@H]1[C@H]1CC[C@@]2(C)[C@@H]3CC[C@H]4C(C)(C)C(=O)C=C[C@]45C[C@]35CC[C@]12C | > 10 µM |  | 5.3 | > 10 µM | > 10 µM | > 10 µM | > 10 µM | 12.6 µM | 2.4 µM
5 | CC1=C[C@@]2(C[C@H]([C@H]3CC[C@@]4(C)[C@@H]5CC[C@H]6C(C)(C)C(=O)C=C[C@@]67C[C@@]57CC[C@]34C)CO2)OC1=O | > 10 µM |  |  | > 10 µM | > 10 µM | > 10 µM | 8.2 µM |  | 
6 | CO[C@H]1O[C@@]2(C=C(C)C(=O)O2)C[C@@H]1[C@H]1CC[C@@]2(C)[C@@H]3CC[C@H]4C(C)(C)C(=O)C=C[C@@]45C[C@@]35CC[C@]12C | > 10 µM | Not Active | < 5 | > 10 µM | > 10 µM | > 10 µM | > 10 µM |  | 
7 | CC(C)=CC(=O)CC(C(=O)O)[C@H]1CC[C@@]2(C)[C@@H]3CC[C@H]4C(C)(C)C(=O)C=C[C@@]45C[C@@]35CC[C@]12C (some centres undefined) | > 10 µM |  |  | > 10 µM | > 10 µM | > 10 µM | > 10 µM |  | 
8 | CC(C)=CC(=O)C[C@@H](C)[C@H]1CC[C@@]2(C)[C@@H]3CC[C@H]4C(C)(C)C(=O)C=C[C@]45C[C@]35CC[C@]12C | > 10 µM | Not Active | < 5 | > 10 µM | > 10 µM | 8.4 µM | > 10 µM |  | 
9 | CO[C@H]1O[C@]2(C=C(C)C(=O)O2)C[C@@H]1[C@H]1CC[C@@]2(C)[C@@H]3CC[C@H]4C(C)(C)C(=O)C=C[C@@]45C[C@@]35CC[C@]12C | 10 µM |  |  | > 10 µM | > 10 µM | 6.1 µM | 8.9 µM |  | 
10 | CC(C)=CC(=O)C[C@@H](C)[C@H]1CC[C@@]2(C)[C@@H]3CC[C@H]4C(C)(C)C(=O)C=C[C@@]45C[C@@]35CC[C@]12C | > 10 µM |  |  | > 10 µM | > 10 µM | > 10 µM | > 10 µM |  | 
11 | CC(=O)O[C@H]1C(=O)[C@@]2(C)[C@H]([C@H](OC(=O)c3ccccc3)[C@]3(O)C[C@H](OC(=O)[C@H](O)[C@@H](NC(=O)c4ccccc4)c4ccccc4)C(C)=C1C3(C)C)[C@]1(OC(C)=O)CO[C@@H]1C[C@@H]2O [PACLITAXEL] | 0.0112 µM |  |  | 0.0081 µM |  | 2.79 µM | 0.0063 µM |  | 
12 | CC1(C)CC[C@]2(C)CC=C3[C@]4(C)CC[C@H]5C(C)(C)C(=O)CC[C@]5(C)[C@H]4CC[C@@]3(C)[C@@H]2C1 [TARAXERONE] | > 10 µM |  |  | > 10 µM | > 10 µM | > 10 µM | > 10 µM |  | 
13 | Cc1cn([C@H]2C[C@H](N=[N+]=[N-])[C@@H](CO)O2)c(=O)[nH]c1=O [ZIDOVUDINE] |  |  |  |  |  |  |  | > 3.74 µM | 
